Values after ≈ are worked out from the molar mass of the structure shown.
Legend:
[1] = Thermodynamic solubility of the compound at pH 7; assay type: physicochemical; settings: buffer, read-out: Therm_solubility
How it was run: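 The citrate salt (~5 mg) was made up at 5 mg/mL in pH-buffered solution, in triplicate. It was shaken 24 h at 600 rpm at room temperature, filtered (0.4 μm) and the final pH recorded. The filtrate was diluted in acetonitrile/water (1:1), centrifuged and quantified by HPLC-UV. Two determinations were made on two different batches.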

Mus musculus [2] = assay: Antiarthritic activity in B10/R3 mouse immunized with bovine type2 collagen in Freund's complete adjuvant assessed as inhibition of increase in clinical arthritic scores at 0.1 mg/kg, po administered bid for 10 days measured for 10 days; assay type: functional; settings: B10/R3, 240 h
[3] = Selectivity ratio of IC50 for recombinant JAK3 to IC50 for recombinant JAK2
[4] = Selectivity ratio of IC50 for recombinant CDK2 to IC50 for recombinant JAK2
Mus musculus [5] = assay: Antiarthritic activity in po dosed B10/R3 mouse immunized with bovine type2 collagen in Freund's complete adjuvant assessed as inhibition of increase in clinical arthritic scores administered bid for 10 days measured for 10 days; assay type: functional, organism-based
[6] = Selectivity ratio of IC50 for recombinant JAK1 to IC50 for recombinant JAK2

C1=C/COCc2cc(ccc2OCCN2CCCC2)Nc2nccc(n2)-c2cccc(c2)COC/1 [PACRITINIB]
solubility thermodynamic [1]: 150 µg/mL (≈ 317 µM)

C[C@@H]1C[C@H]2[C@@H]3CCC4=CC(=O)C=C[C@]4(C)[C@@]3(F)[C@@H](O)C[C@]2(C)[C@@]1(O)C(=O)CO [DEXAMETHASONE]
inhibition in vivo at 0.1 mg/kg (Mus musculus [2]): 63%

C1=C/COCc2cc(ccc2OCCN2CCCC2)Nc2nccc(n2)-c2ccc(o2)COC/1 (mixture of isomers)
Ratio IC50 [3]: 93
Ratio IC50 [4]: 152
inhibition (Mus musculus [5]): Dose-dependent effect
Ratio IC50 [6]: 58
